What was measured:
[1] = Inhibition of Trypanosoma brucei TREU927 Leucyl-tRNA Synthetase expressed in Escherichia coli BL21 (DE3)-RIPL using [14C]Leu by scintillation counting
Procedure, shortened: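 Compound preincubated 20 min at 37 °C without ATP, then started with 4 mM ATP. After 15 min, TCA-precipitated on filters. Nine-point IC50 curves, sigmoidal fit, reference inhibitor per batch.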

[2] = tested on: Trypanosoma brucei brucei; test: Antitrypanosomal activity against bloodstream-form Trypanosoma brucei brucei 427 after 72 hrs; format: functional, organism-based; conditions: Trypanosoma brucei, 427, 72 h
Procedure, shortened: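 HMI-9 with 10% FBS, 10% Serum Plus and pen/strep; log-phase parasites at final 1.0 × 10^5/mL, 0.4% DMSO. Serially diluted compound, 72 h at 37 °C, 5% CO2, then resazurin for 2-4 h more. Fluorescence read at ex 544/em 590 nm. Triplicates averaged, IC50 from sigmoidal dose-response fit; suramin and pentamidine as positive controls.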

L929 = test: Cytotoxicity against mouse L929 cells after 72 hrs; format: cell-based; conditions: L929, 72 h
Procedure, shortened: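 Fibroblasts grown in D-MEM with 10% FBS and pen/strep, kept subconfluent. Seeded from 1 × 10^4/mL suspension, attached overnight, medium replaced, serially diluted compound added from DMSO. Exposure 72 h at 37 °C, 5% CO2. Resazurin added for 3-4 h more, fluorescence read at ex 544/em 590 nm.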

| Compound | IC50 [1] [µM] | IC50 [2] [µM] | IC50 (L929) [µg/mL] |
| --- | --- | --- | --- |
| CC(=O)C(C)(C)Oc1ccc2c(c1)B(O)OC2 | 5 | 0.37 | > 10 |
| OCCCc1ccc2c(c1)B(O)OC2 | 688 |  |  |
| CC(C)(C)OC(=O)COc1ccc2c(c1)B(O)OC2 | 7.4 | 2.61 | > 10 |
| O=CCOc1ccc2c(c1)B(O)OC2 | > 100 |  |  |
| CCCCOc1ccc2c(c1)B(O)OC2 | 54.3 |  |  |
| OB1OCc2ccc(OCC3CCCCC3)cc21 | > 100 |  |  |
| CCCC(=O)COc1ccc2c(c1)B(O)OC2 | 30.8 |  |  |
| CCCC(Oc1ccc2c(c1)B(O)OC2)C(C)=O (stereo not drawn) | 31.4 |  |  |
| O=C1c2ccccc2C(=O)N1CCCOc1ccc2c(c1)B(O)OC2 | > 100 |  |  |
| CC(C)Oc1ccc2c(c1)B(O)OC2 | 15.8 |  |  |
| CCOC(=O)CCc1cccc2c1B(O)OC2 | > 1000 |  |  |
| CC(C)CC(=O)COc1ccc2c(c1)B(O)OC2 | 67.6 |  |  |
| CCOc1ccc2c(c1)B(O)OC2 | 13 |  |  |
| CCCC(=O)C(CC)Oc1ccc2c(c1)B(O)OC2 (stereo not drawn) | 2.9 | 12.9 | > 10 |
| CCC(=O)COc1ccc2c(c1)B(O)OC2 | 27.2 |  |  |
| CCOC(=O)COc1ccc2c(c1)B(O)OC2 | 3.5 | 0.72 | > 10 |
| OB1OCc2ccc(OCc3ccccn3)cc21 | > 100 |  |  |
| CCOC(=O)C(Oc1ccc2c(c1)B(O)OC2)c1ccccc1 (stereo not drawn) | 41.7 |  |  |
| CCOC(=O)C(CC)Oc1ccc2c(c1)B(O)OC2 (stereo not drawn) | 1.6 | 11.3 | > 10 |
| CCOC(=O)C(C)Oc1ccc2c(c1)B(O)OC2 (stereo not drawn) | 2.8 | 3 | > 10 |
| CCC(Oc1ccc2c(c1)B(O)OC2)C(C)=O (stereo not drawn) | 3.5 | 3.76 | > 10 |
| OCCCc1cccc2c1B(O)OC2 | 541 |  |  |
| CCCOc1ccc2c(c1)B(O)OC2 | 30.9 |  |  |
| N=C(N)c1ccc(OCCCCCOc2ccc(C(=N)N)cc2)cc1 [PENTAMIDINE] |  | 0.026 |  |
| OB1OCc2ccc(OCc3ccccc3F)cc21 | 25.6 |  |  |

| Compound | IC50 [1] [µM] | IC50 [2] [µM] | IC50 (L929) [µg/mL] |
| --- | --- | --- | --- |
| CCNC(=O)COc1ccc2c(c1)B(O)OC2 | 77.7 |  |  |
| O=C(/C=C/c1ccc2c(c1)B(O)OC2)c1ccccc1 | 209 |  |  |
| OB1OCc2ccc(O)cc21 | 30.9 |  |  |
| COC(=O)COc1ccc2c(c1)B(O)OC2 | 3.6 | 1.22 | > 10 |
| COCCOc1ccc2c(c1)B(O)OC2 | > 100 |  |  |
| O=C(Nc1ccccc1)Oc1ccc2c(c1)B(O)OC2 | 43.1 |  |  |
| CCC(=O)C(C)Oc1ccc2c(c1)B(O)OC2 (stereo not drawn) | 2.5 | 8.25 | > 10 |
| CCOC(=O)/C=C/c1ccc2c(c1)B(O)OC2 | 578 |  |  |
| CCC(O)C(C)Oc1ccc2c(c1)B(O)OC2 (stereo not drawn) | > 100 |  |  |
| CC(C)(C)NC(=O)COc1ccc2c(c1)B(O)OC2 | > 100 |  |  |
| CC(=O)C(Oc1ccc2c(c1)B(O)OC2)C(C)C (stereo not drawn) | 4.5 | 2.74 | > 10 |
| COC(COc1ccc2c(c1)B(O)OC2)OC | 71.3 |  |  |
| O=C(NC1CCCCC1)Oc1ccc2c(c1)B(O)OC2 | 32.3 |  |  |
| Cc1ccc(C(=O)Nc2ccc(S(=O)(=O)O)c3cc(S(=O)(=O)O)cc(S(=O)(=O)O)c23)cc1NC(=O)c1cccc(NC(=O)Nc2cccc(C(=O)Nc3cc(C(=O)Nc4ccc(S(=O)(=O)O)c5cc(S(=O)(=O)O)cc(S(=O)(=O)O)c45)ccc3C)c2)c1 [SURAMIN] |  | 0.005 |  |
| CCOC(=O)CCc1ccc2c(c1)B(O)OC2 | 16.7 |  |  |
| OB1OCc2ccc(OCc3ccccc3)cc21 | 30.6 |  |  |
| OB1OCc2ccccc21 [BENZOXABOROLE] | 22.1 |  |  |
| CCOC(=O)/C=C/c1cccc2c1B(O)OC2 | > 1000 |  |  |
| CCOC(=O)C(C)(C)Oc1ccc2c(c1)B(O)OC2 | 2.1 | 5.49 | > 10 |
| CC(=O)C(C)Oc1ccc2c(c1)B(O)OC2 (stereo not drawn) | 3.8 | 2.09 | > 10 |
| O=C(/C=C/c1cccc2c1B(O)OC2)c1ccccc1 | 412 |  |  |
| CC(C)(C)OC(=O)NCCOc1ccc2c(c1)B(O)OC2 | > 100 |  |  |
| O=C(O)COc1ccc2c(c1)B(O)OC2 | > 100 |  |  |
| OB1OCc2ccc(Oc3ccc4ccccc4n3)cc21 | 63 |  |  |
